Data on 96 molecules can be found in ChEMBL document CHEMBL4513216, “Probing the Open Global Health Chemical Diversity Library for Multistage-Active Starting Points for Next-Generation Antimalarials” (ACS Infect Dis, 2020).

This data set can be described thus: Toxicity liver stage against HepG2, at 10uM. The data set is classed as cell-based. On the set-up: test concentration 10 uM, cell line HepG2-A16-CD81EGFP. Particulars: human, HepG2-A16-CD81EGFP cells; read-out: INHIBITION
In outline: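 Uninfected HepG2-A16-CD81EGFP cells, 3 × 10^3 per well, 1536-well, plated on prespotted compound at 10 μM final, parasite-free screening media added to match infected plates; puromycin 10 μM positive, DMSO 0.5% negative; run in parallel with 48 h PbLuc assay at 37 °C, 5% CO2; viability by CellTiter-Glo luminescence, normalized to controls.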
Consider `CN(C)C(=O)COCc1cncc2c1CCN(Cc1ccccc1)C2`, for which the cytotoxicity at 10 µM was -4.24%. With `Cc1cnc(CN(C)C2CCN(Cc3nnc(C4CC4)o3)C2)o1` (stereo unspecified) the figure was 5.25%.

In the case of `Cc1nc(CN2CCCC2c2noc(C3CC3)n2)nc2ccccc12` (stereo unspecified), the cytotoxicity at 10 µM was -19%. On to `COc1cc(CNc2cnn(C(C)(C)C)c(=O)c2Cl)ccn1`, for which the cytotoxicity at 10 µM stood at 55.9%. Regarding `CCn1ccnc1CN1CCCN(C(=O)Cc2ccc(C)nc2)CC1`, the cytotoxicity at 10 µM was -1.92%.

`O=C(N[C@H]1CN2CCC1CC2)c1cc(Cn2cnc3ccccc32)[nH]n1`: the cytotoxicity at 10 µM was -4.26%. Turning to `CCOc1ccccc1C(C(=O)O)N(C)CC1CCOCC1` (stereo unspecified), the cytotoxicity at 10 µM was -4.36%. Consider `O=C(NCc1c(F)cccc1F)C1CN(C(=O)c2cnccn2)C1`, for which the cytotoxicity at 10 µM was -12.2%. For `Fc1ccccc1CN1CCC(c2n[nH]c(C3CC3)n2)CC1` the value was 6.21%.

For `CC(C)N(Cc1ccccn1)Cc1nc2c(cnn2C)c(=O)[nH]1`, the cytotoxicity at 10 µM is -6.42%.

For `CC1c2ncc(COCC3CCOCC3)n2CCN1Cc1cccnc1` (stereo unspecified), the cytotoxicity at 10 µM was determined as 5.95%. For `CCCc1n[nH]c(C2CN(C(=O)c3cccc4[nH]ncc34)CCO2)n1` (stereo unspecified) the value was -2.87%. For `CC(NC(=O)CN(C)S(C)(=O)=O)c1nnc2n1CCCCC2` (stereo unspecified) the value was -10.2%; for `Cc1c[nH]c(CN2CCOC(c3ccc(Cl)c(Cl)c3)C2)c(C)c1=O` (stereo unspecified), 17.7%; for `Cc1cc(C)n(CC2CN(Cc3nc4ccccc4s3)CCO2)n1` (stereo unspecified), 3.93%.

Regarding `COc1cccc2c1OCC(C(=O)N1CCC(NS(C)(=O)=O)CC1)C2` (stereo unspecified), the cytotoxicity at 10 µM was 1.49%. For `CCNC(=O)N1CCC(NC(=O)NCCCc2cccc(F)c2)C1` (stereo unspecified) the value was -47.5%. For the molecule `N#Cc1ccc(OCC(O)CN2CCc3cncnc3C2)cc1` (stereo unspecified), the cytotoxicity at 10 µM was -8.61%.

`Cc1occc1C(=O)NCC(=O)NCCCOc1ccc(F)cc1`: the cytotoxicity at 10 µM was -45.1%. With `Cc1cnc(C(=O)N2CCC3(CCN(Cc4ccccn4)C3=O)C2)cn1` (stereo unspecified) the figure was -140%.

Consider `CNC(=O)[C@@H]1C[C@@H](NC(=O)c2cn(C)nc2C)CN1Cc1sccc1C`, for which the cytotoxicity at 10 µM was -5.58%. For `CN(Cc1ccccc1Cl)C(C(=O)O)c1ccc(F)c(CO)c1` (stereo unspecified) the value was -46.4%; for `CN(Cc1ccon1)C(=O)CN1C(=O)OC(C)(C)C1=O`, -108%; for `CC(C)c1nccn1C1CCCN(C(=O)CCc2cscn2)C1` (stereo unspecified), -7.81%. With `CC(NC(=O)NC1CCN(Cc2ccncc2)CC1)c1ccccc1F` (stereo unspecified) the figure was -17.8%; with `COc1cccc(-n2cc3[nH]c(=O)n(C(C)C)n3c2=O)c1`, -7.32%; with `OCCN1CCN(Cc2coc(-c3ccccc3)n2)CC1`, -5.03%.

`CC(=O)N1CCCC(C(=O)NCc2noc(Cc3ccccc3)n2)C1` (stereo unspecified): the cytotoxicity at 10 µM was 3.02%.

Turning to `Cc1ccccc1C(C(=O)N(C)Cc1cnn(C)c1)N(C)C` (stereo unspecified), the cytotoxicity at 10 µM is -0.837%. Regarding `CN1C(=O)CCCC12CCCN(C(=O)c1cc(F)cc(F)c1)C2` (stereo unspecified), the cytotoxicity at 10 µM is -1.54%. For `O=C(c1cccnc1N1CCOCC1)N1CCCC(n2cncn2)C1` (stereo unspecified) the value was -3.37%; for `Cc1cccnc1[C@H](C)NC(=O)c1cccc(CC2CCNCC2)c1`, -5.22%; for `CCCOC(=O)N1CCCC(c2nnc(CN3CCOCC3)n2C)C1` (stereo unspecified), 2.19%. For `O=C1C(N2CC[C@@H](O)C2)CCCN1Cc1cccc(C(F)(F)F)c1` (stereo partly specified) the value was 1.22%; for `CC1COc2ccccc2N1C(=O)c1cscn1` (stereo unspecified), 11.5%; for `Cc1cc(-c2ccc(C(=O)O)cc2)nc(C2CCCN(C(C)C)C2)n1` (stereo unspecified), 5.61%. With `CN1Cc2ccccc2CC2(CCN(c3ncc(F)cn3)CC2)C1=O`, the cytotoxicity at 10 µM turned out to be 6.59%. On to `NC(=O)CC1CCCN(c2cncc(SCc3ccccc3)n2)C1` (stereo unspecified), for which the cytotoxicity at 10 µM came out at 11%. With `CC(=O)N[C@H]1CCO[C@@H](c2cccc(NC(=O)Cc3ccccc3)c2)C1`, the cytotoxicity at 10 µM was 8.3%. For `Fc1cc(CNCCn2cccn2)ccc1-n1cncn1` the value was -11.1%. For `CC1=N[C@@]2(CC[C@@H]3CN(Cc4ccc(C)cc4)C[C@@H]32)C(=O)N1CC1CC1` the value was 1.7%; for `COCCC1(CO)CCCN(C(=O)c2ccc(C(C)C)[nH]c2=O)C1` (stereo unspecified), -55.1%.

With `O=C(NC1CCN(Cn2nc(-c3ccccc3)oc2=O)CC1)C1CC1`, the cytotoxicity at 10 µM was determined as 8.19%.

With `Fc1ccc([C@@H]2COC[C@H]2NCc2cccc(F)c2)cc1`, the cytotoxicity at 10 µM was -2.92%. With `Cc1c(Cl)cccc1NC(=O)Cn1cc(C(=O)O)ccc1=O` the figure was -5.21%.

`Cc1ccoc1C(=O)N1CCCN(Cc2cnn(C)c2)CC1`: the cytotoxicity at 10 µM is -11.1%. With `CCc1nc(C2CCCN2Cc2noc(Cc3ccccc3)n2)no1` (stereo unspecified), the cytotoxicity at 10 µM amounted to 1.29%. Take `CC(C)N1[C@H](Cn2cccn2)C[C@@H]2CN(C3CCOCC3)CC[C@@H]21`: the cytotoxicity at 10 µM is 3.92%. With `NC(=O)COc1cccc(C(=O)N2CCCC(n3ccnc3)C2)c1` (stereo unspecified) the figure was -9.63%; with `Cc1nn(C)c2sc(C(=O)N3CCCC(n4ccnc4C)C3)cc12` (stereo unspecified), -10%; with `Cc1cn2c(n1)C(CNCc1cccc3c1OCO3)CCC2` (stereo unspecified), -0.372%.

`CC(C)Oc1ccc(-c2csc(Cn3ccc(=O)[nH]c3=O)n2)cc1`: the cytotoxicity at 10 µM worked out at 0.137%. With `CC(=O)c1c(C)nn(CC(=O)N2Cc3cnc(C(C)(C)C)nc3C2)c1C` the figure was -0.539%. With `COc1ccc(-c2nc(CNCCn3cccn3)cs2)cc1` the figure was -1.17%; with `CCOc1ncnc2c1CCN(c1cc(C(F)(F)F)ncn1)CC2`, 12.8%; with `Oc1cccc(CNC2CCN(CCc3ccncc3)CC2)c1`, -1.56%. With `Cc1n[nH]c(C2CN(C(=O)c3ccc(Cl)o3)CCO2)n1` (stereo unspecified) the figure was -5.59%; with `O=C([C@H]1CN(Cc2ccc(F)cc2)C[C@H]2OCC[C@@H]12)N1CCCO1`, 7.77%; with `CC(C)NC(=O)[C@H]1CN(Cc2ccccc2)C[C@@H]1C(=O)c1ccccc1`, 7.84%. In the case of `CN(Cc1ccco1)[C@@H]1CN(CC2CCOCC2)[C@@H]2CCCO[C@H]12`, the cytotoxicity at 10 µM was -76.4%.

Turning to `CN1CCC(N2CCC[C@H]2c2nc(-c3cncnc3N)no2)CC1`, the cytotoxicity at 10 µM was -5.33%. As for `Fc1ccc(CN2CCCCC2Cn2cncn2)c2ncccc12` (stereo unspecified), the cytotoxicity at 10 µM amounted to 6.95%. For `COCCO[C@@H]1CCN(Cc2csc(C)n2)[C@H]1Cc1ccccc1` the value was 5.98%. As to `N#CCSCCCN1CCN(C(=O)C2CCCC2)CC1`, the cytotoxicity at 10 µM is 5.34%.

In the case of `CC(NC(=O)Cn1ccnc1)c1ccc(OCC2CC2)c(F)c1` (stereo unspecified), the cytotoxicity at 10 µM was 0.99%.

For `COc1cc(F)ccc1N1CCN(Cc2nc(C)c(C)o2)CC1`, the cytotoxicity at 10 µM came out at 10.7%. For `CCc1nnc(SCc2nonc2C)n1C` the value was -1.04%. `CCn1ccnc1CN1CCCN(C(=O)Cc2csc(C)n2)CC1`: the cytotoxicity at 10 µM was -2.12%. For `CC1c2ncc(CNC(=O)C3CC3)n2CCN1Cc1cccnc1` (stereo unspecified) the value was -3.76%; for `CN(C)C(=O)CN1C(=O)CCC12CCN(Cc1cccn1C)CC2`, 6.45%. With `CCOc1cccc2c1OCC(C(=O)NC(C)Cn1cccn1)=C2` (stereo unspecified) the figure was -1.18%.

As for `Cc1nc(C)n(CC2CCCN2Cc2nc(C)c3ccccc3n2)n1` (stereo unspecified), the cytotoxicity at 10 µM is -12.4%. For `CCc1ccc(C(=O)N2CCC(c3nncn3CC)CC2)cc1` the value was -2.95%; for `O=C([C@@H]1C[C@@H]2CCN(Cc3ccccn3)C[C@H]2O1)N1CCCO1`, 2.29%; for `COc1cc(C(=O)N2CCC(O)(CN3CCOCC3)C(C)(C)C2)ccn1` (stereo unspecified), -9.61%. Take `O=C1CCSCC(C(=O)N2CCCCC2)N1` (stereo unspecified): the cytotoxicity at 10 µM is -3.55%. For `CO[C@@H]1CCN(C(=O)c2ccccn2)[C@H]1Cc1ccccc1` the value was 4.89%; for `Cc1nc[nH]c1CN(C)Cc1cnn(-c2ccc(F)cc2)c1`, 0.345%. In the case of `NC(=O)CN1CCC(C(=O)NCc2ccc3c(c2)OCCCO3)CC1`, the cytotoxicity at 10 µM is -6.42%. With `CCc1nc(CN2CCCN(C(=O)CCOC(C)C)CC2)cs1` the figure was -17.3%; with `Cc1cccc(-n2ncc3c2CCCC3NCc2cnn(C)c2C)c1C` (stereo unspecified), 13.8%; with `COc1ccc(CN2CCCC2Cn2nc(C)nc2C)cc1F` (stereo unspecified), 2.89%. Take `CCCC(=O)N1CCC2(CC1)COC2`: the cytotoxicity at 10 µM is 1.58%.

Regarding `CC(=O)Nc1cccc(-c2ccccc2CCN)c1`, the cytotoxicity at 10 µM was -5.85%.

As to `COc1ccc(OC)c(C(=O)Nc2cccnc2-n2cncn2)c1`, the cytotoxicity at 10 µM is -17%. Take `Cc1[nH]c2ccccc2c1CCNC(=O)N1CCC2(C1)OCCO2`: the cytotoxicity at 10 µM stood at 1.12%. For `CCn1c(NCc2ccccn2)nc2c(C)nn(C)c2c1=O` the value was 9.51%; for `CC1=C(c2ccc(F)cc2)S(=O)(=O)N=C1N1CCc2ccccc21`, -1.29%. With `COCCN(Cc1nccs1)c1nc2c(s1)c(C)nn2C` the figure was -47.6%; with `Cc1ccc(-c2[nH][nH]c(=O)c2CCN)cc1`, 6.03%. In the case of `Cc1nn(C)c(C)c1CC(=O)N1CCCC1Cn1cccn1` (stereo unspecified), the cytotoxicity at 10 µM is -14.8%.

Take `OCc1cc2ccccc2nc1NC1CC=CC1`: the cytotoxicity at 10 µM is -56%.

As to `Cc1noc(C)c1CN1CCn2nc(CCC(=O)N3CCCC3)cc2C1`, the cytotoxicity at 10 µM was -4.52%. With `CC(=O)N(Cc1ncc(C)o1)C1CCN(CCc2cnn(C)c2)C1` (stereo unspecified) the figure was 0.742%; with `Cn1cc(C2CCCN2c2ncnc3[nH]ccc23)cn1` (stereo unspecified), -9.59%.

Consider `COc1cc(N2CCC3(CC(=O)N(Cc4csc(C)n4)C3)C2)ncn1` (stereo unspecified), for which the cytotoxicity at 10 µM was -104%.
